3 molecules from paper PMC6471013 (Chemistry (Weinheim an Der Bergstrasse, Germany), 2018) can be followed below.

Structures are written as SMILES. Where two headings read alike, the source gives them in different places.

For assay [1], the target named is Recombinant human integrin αvβ3 receptor (Homo sapiens, UniProt P05106+P06756). Type of assay: binding. The following applies: competition with biotinylated vitronectin for the isolated αvβ3 receptor. In short, it runs like this:
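Test compound competes with biotinylated vitronectin for binding to the αvβ3 receptor. IC50 is the concentration giving 50 % inhibition of vitronectin binding, estimated by curve fitting. Values are mean ± SD of duplicate determinations.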

The test system of assay [2] is αvβ3‐expressing human renal cell carcinoma 786‐O cells. The experiment in a line: Cell antiproliferative assay, 96 h, with or without elastase. The following applies: 786-0, 96 h. Type of assay: cell-based. In short, it runs like this: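 786‐O renal carcinoma cells (αvβ3-positive) exposed to test compound for 96 h, with or without 50 nm elastase from human leukocytes. IC50 taken as the concentration giving 50 % inhibition of cell viability. Samples run in triplicate.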

Chain of Recombinant human integrin αvβ3 receptor (P06756 31-992 limits assumed): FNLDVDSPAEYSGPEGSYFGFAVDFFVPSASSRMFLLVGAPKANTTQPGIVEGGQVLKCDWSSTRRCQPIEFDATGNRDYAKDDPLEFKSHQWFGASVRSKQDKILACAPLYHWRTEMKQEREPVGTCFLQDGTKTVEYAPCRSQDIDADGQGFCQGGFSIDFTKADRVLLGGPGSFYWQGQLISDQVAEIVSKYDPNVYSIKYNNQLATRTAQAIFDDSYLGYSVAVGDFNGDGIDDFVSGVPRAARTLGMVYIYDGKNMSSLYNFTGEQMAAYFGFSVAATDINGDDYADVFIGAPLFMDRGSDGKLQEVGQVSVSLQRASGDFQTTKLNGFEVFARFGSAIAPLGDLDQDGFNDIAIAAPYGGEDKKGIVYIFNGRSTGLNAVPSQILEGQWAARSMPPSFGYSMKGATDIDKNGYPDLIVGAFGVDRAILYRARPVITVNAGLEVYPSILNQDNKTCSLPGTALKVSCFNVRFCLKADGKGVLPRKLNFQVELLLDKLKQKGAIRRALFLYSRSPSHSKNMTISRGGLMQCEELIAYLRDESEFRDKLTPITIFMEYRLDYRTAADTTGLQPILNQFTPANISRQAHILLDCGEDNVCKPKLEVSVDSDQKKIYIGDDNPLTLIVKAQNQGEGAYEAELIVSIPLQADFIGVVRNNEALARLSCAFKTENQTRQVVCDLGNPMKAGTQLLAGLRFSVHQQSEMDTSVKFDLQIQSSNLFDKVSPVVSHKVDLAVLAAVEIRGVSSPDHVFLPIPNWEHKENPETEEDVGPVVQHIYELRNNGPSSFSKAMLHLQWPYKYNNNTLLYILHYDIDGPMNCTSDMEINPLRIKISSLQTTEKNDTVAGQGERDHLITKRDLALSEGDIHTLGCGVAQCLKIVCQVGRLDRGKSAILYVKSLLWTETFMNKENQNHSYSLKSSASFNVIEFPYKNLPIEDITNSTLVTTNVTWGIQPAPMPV
Chain of Recombinant human integrin αvβ3 receptor (P05106 27-718 limits assumed): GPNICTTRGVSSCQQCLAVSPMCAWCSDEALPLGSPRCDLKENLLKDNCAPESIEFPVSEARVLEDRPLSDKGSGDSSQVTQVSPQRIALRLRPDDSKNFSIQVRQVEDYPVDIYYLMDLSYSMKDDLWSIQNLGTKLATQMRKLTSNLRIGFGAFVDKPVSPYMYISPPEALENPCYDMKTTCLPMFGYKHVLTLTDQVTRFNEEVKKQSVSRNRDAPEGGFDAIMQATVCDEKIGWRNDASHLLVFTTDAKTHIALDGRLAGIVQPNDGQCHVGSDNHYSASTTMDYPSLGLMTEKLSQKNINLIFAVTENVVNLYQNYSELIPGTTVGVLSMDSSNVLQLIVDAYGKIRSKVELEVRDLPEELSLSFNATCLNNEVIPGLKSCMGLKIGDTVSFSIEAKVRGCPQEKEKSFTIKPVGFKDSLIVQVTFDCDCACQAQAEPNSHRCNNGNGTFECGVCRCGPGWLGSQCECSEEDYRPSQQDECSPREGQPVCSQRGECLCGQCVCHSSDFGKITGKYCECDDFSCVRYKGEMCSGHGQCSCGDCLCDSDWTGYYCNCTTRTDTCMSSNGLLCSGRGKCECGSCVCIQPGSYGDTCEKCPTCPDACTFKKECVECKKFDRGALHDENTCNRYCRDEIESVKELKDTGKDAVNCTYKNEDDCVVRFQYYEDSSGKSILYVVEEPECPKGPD

In the case of `CN1C(=CC=CC=CC2=[N+](CCCCCC(=O)NCc3ccc(CN4C(=O)[C@@H]5CC(=O)N[C@@H](CCCNC(=N)N)C(=O)NCC(=O)N[C@@H](CC(=O)O)C(=O)NC[C@@H]4C(=O)N5)cc3)c3ccc(S(=O)(=O)[O-])cc3C2(C)C)C(C)(C)c2cc(S(=O)(=O)O)ccc21` [compound 2, cyclo(DKP‐RGD)‐sCy5], the “αvβ3 integrin binding IC50, in words” value in assay [1] is listed as “low‐nanomolar”.
On the same count and under the same terms, the same measure for `N=C(N)NCCC[C@@H]1NC(=O)C[C@@H]2NC(=O)[C@@H](CNC(=O)[C@H](CC(=O)O)NC(=O)CCNC1=O)N(Cc1ccccc1)C2=O` [compound 3, cyclo(DKP‐RβAD)]: “micromolar”.
For the molecule `CC(=O)O[C@H]1C(=O)[C@@]2(C)[C@H]([C@H](OC(=O)c3ccccc3)[C@]3(O)C[C@H](OC(=O)[C@H](O)[C@@H](NC(=O)c4ccccc4)c4ccccc4)C(C)=C1C3(C)C)[C@]1(OC(C)=O)CO[C@@H]1C[C@@H]2O` [compound 12, Paclitaxel], the IC50 (commonly the concentration that gives 50% inhibition) in assay [2] (read-out: IC50, added elastase NO) worked out at 35.8 ± 16.7 nM; in assay [2] (read-out: IC50, added elastase YES), 29.5 ± 7.6 nM.
